CHOP inh = CHOP inhibition in unfolded protein response; CHO-K1 CHOP-promoter luciferase, tunicamycin-induced, 15-18 h; 3.8% of 220,000 active; inhibition, % at 10 µM;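 active = compounds that reduced the stress-induced luciferase reporter signal by more than about 70% of percent inhibition, limit read from the data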;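 also: 0% = tunicamycin plus vehicle and 100% = wells without tunicamycin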
L major viab = reduces viability of Leishmania major promastigotes; resazurin fluorescence viability; inhibition, % at 10 µM; 9% of 200,000 active; AID 1063; in the data active = inhibition above about 50%;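 also: promastigotes grown with compound for 44 hours at 28 °C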
T cruzi repl = T. cruzi replication inhibition; T. cruzi beta-gal in NIH3T3, luminescence, 90 h; inhibition, % (no concentration beside the values); 1.4% of 300,000 active; AID 1885;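 active = mean inhibition across valid replicates above about 55%, limit read from the data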;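 also: signal also drops with host cell toxicity which is not excluded here; 0% = plate median of DMSO wells and 100% = zero luminescence signal; higher percent means less beta-gal luminescence so fewer parasites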
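System: Mouse NIH/3T3 fibroblasts infected with β-gal-expressing T. cruzi Tulahuen C4 | Quantity: NIH/3T3 cells, 5,000 per well | Reagent: 5000 reporter trypomastigotes per well | Dosing: Compound pinned at 50 nL/well, DMSO | Schedule: 3 h host attachment, then at least 90 h co-culture | Detection: GalScreen luminescence, 60 min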
CHOP UPR activ = activators of apoptotic arm of unfolded protein response (CHOP); CHO-CHOP luciferase reporter, UPR activation, luminescence; percent of tunicamycin response over DMSO baseline; 0.34% of 330,000 active; activation, % at 10 µM;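 active = at 10 µM dose, activation of 40% or more, normalized to positive control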;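 also: 100% = tunicamycin at 10 µg/mL and 0% = DMSO alone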
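Evaluation: % reporter activation, DMSO baseline versus tunicamycin full activation; System: CHO-CHOP luciferase reporter cell line; Input: 500 cells/well; Incubation: 6 h compound treatment, 37 °C; Measured by: Steady-Glo luciferase luminescence; Dosing: one dose, 10 µM in 0.5% DMSO; Buffer or medium: F12 medium, 10% FBS; Benchmarks: positive tunicamycin 10 µg/mL, negative DMSO alone.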
Dynein cargo inh = dynein cargo transport inhibition; 0.47% of 220,000 active; AID 1381; 3617.4 mouse cells, GR-EGFP nuclear translocation imaging; test concentration mostly 20 µM; stimulated with dexamethasone, 1 µM; hits give low values; z-score, hits read low;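 active = plate z-score of nuclear minus cytoplasmic receptor signal below a set negative limit, without overly bright fluorescence or cell loss, cut at about -3.5 in these data, passing the limit was not always enough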;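 also: z-score of nuclear minus cytoplasmic ring GR-EGFP intensity difference per well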
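medium = tetracycline-free induction medium containing charcoal-stripped FBS | also added = 1.0 µM final dexamethasone stimulus | schedule = 48 h induction, 1 h compound, 30 min dex at 37 °C | technique = fixed, Hoechst-stained cells imaged at 10x for EGFP | measure = GR-EGFP nuclear translocation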
UPR XBP1 act = activators of adaptive arm of unfolded protein response (XBP1); CHO-XBP1 luciferase reporter, IRE1-XBP1 UPR activation, luminescence; percent of tunicamycin response, DMSO as zero; activation, % at 20 µM; 0.33% of 330,000 active; AID 463104;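 active = versus positive control, 20 µM dose yields 30% or more activation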;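 also: 100% = tunicamycin at 10 µg/mL and 0% = DMSO only wells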
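Material: IRE1-XBP1 luciferase reporter CHO line / Quantity: one thousand reporter cells per well / Buffer or medium: F12 with 10% serum / Compound: 20 µM single concentration, DMSO 1% / Times: 6 h treatment, 37 °C / Detection: Steady-Glo luciferase glow luminescence, 10 min after reagent addition / Benchmarks: tunicamycin high, DMSO low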
Active calls of the source: *; ? = inconclusive; . = no result given. This is one part of a sample in which hits are shown more often than they occur.

SMILES	CHOP inh	L major viab	T cruzi repl	CHOP UPR activ	Dynein cargo inh	UPR XBP1 act
CCN(C(=O)COC(=O)Cc1ccccc1)c1c(N)n(Cc2ccccc2)c(=O)[nH]c1=O	.	.	.	-1	.	6
CCOC(=O)C(O)(c1ccc(N(CC)S(=O)(=O)c2ccc(C)cc2)cc1)C(F)(F)F (centres undefined)	64	93*	17	1	-0.42	0
NC(N)=N/N=C/c1ccc(N2CCOCC2)cc1	6	4	28	1	1.7	0
CC(C#N)CCC#N (centres undefined)	.	.	.	1	.	0
CCn1cc(CN2CCCC(C(=O)c3sccc3C)C2)cn1 (centres undefined)	1	54*	46	1	-1	-1
O=C(CF)NC(NC(=S)Nc1ccccc1O)C(Cl)(Cl)Cl (centres undefined)	-5	6	-8	3	-0.64	-3
COC(=O)C1=C(c2ccc(F)cc2OCc2ccccc2)C[C@@H]2CC[C@H]1N2C(=O)N1CCOCC1	.	.	.	4	.	-2
CN1C2c3ccccc3C3C4c5ccccc5C(C31)C(C2[N+](=O)[O-])N4C (centres undefined)	13	.	11	2	-0.12	-2
CCN(CC)c1ccc(CN2CC=C(c3ccc(F)cc3)CC2)cc1	8	96*	44	1	-1.2	-2
O=C(CN1CC=C(c2ccccc2)CC1)NC(=O)NCc1ccco1	76*	-5	4	1	-0.33	0
CCn1c(O)c(C=Nc2ccc(S(N)(=O)=O)cc2)c(=O)[nH]c1=S	48	56*	-16	1	-0.79	-1
CCNC(=S)N1CCn2cccc2C1c1cccnc1 (centres undefined)	7	70*	30	0	0.28	0
COc1ccc(F)cc1C(=O)C1CCCN(Cc2cnc(C)s2)C1 (centres undefined)	12	25	24	-3	-0.8	-2
O=C(COc1ccc(Br)cc1)N1CCN(C2CCCC2)CC1	-26	93*	13	1	0.67	0
C1=C(CCNCc2ccccc2)CCCC1	52	73*	-5	-1	1.8	2
CN1/C(=C\C=Nc2ccccc2)C(C)(C)c2ccccc21	31	98*	15	1	-0.79	1
COc1cccc(OC)c1CN1CCCC(C(=O)c2cccc(Cl)c2)C1 (centres undefined)	.	.	19	0	.	0
CC(C)c1ccccc1OCC(=O)N1CCCN(C)CC1	.	.	5	-1	.	-7
CN1CCN(c2ccc(Cl)cc2N)CC1	-29	-3	27	-1	0.89	-2
O=C1/C(=C/c2cc([N+](=O)[O-])ccc2Cl)N2CCC1CC2	-20	74*	-5	-2	-1.1	-4
CCOC(=O)C(=CNc1ccc(C(O)(C(=O)OCC)C(F)(F)F)cc1C)C(=O)OCC (centres undefined)	90*	55*	17	1	0.73	1
CC(=O)O[C@@]12CO[C@@H]1C[C@H](O)[C@@]1(C)C(=O)[C@H](O)C3=C(C)[C@@H](OC(=O)[C@H](O)[C@@H](NC(=O)c4ccccc4)c4ccccc4)C[C@@](O)([C@@H](OC(=O)c4ccccc4)C12)C3(C)C (some centres undefined)	.	.	55*	1	.	-2
Oc1ccc(Br)cc1CN1CCN(c2ccccc2)CC1	68	11	-12	-2	0.29	-1
CCS(=O)(=O)Nc1cccc(C(=C2CCCCC2)c2cnc[nH]2)c1	-20	.	.	-3	.	-5
CN1CCN(c2nc(N)c(Br)c(Cl)n2)CC1	15	.	30	2	0.86	-4
SMILES	CHOP inh	L major viab	T cruzi repl	CHOP UPR activ	Dynein cargo inh	UPR XBP1 act
Cc1sc(-n2c(C)cc(C=C3C(=O)NC(=O)NC3=O)c2C)c(C#N)c1C	80*	-5	1	2	-0.27	15
COc1ccccc1NC(=O)COC(=O)c1cc(C)n(C2CC2)c1C	.	.	.	-1	.	-1
CCCCn1c(=O)c(C(=O)NCc2ccccc2)c(O)c2ccccc21	.	.	?	0	.	-6
CN1CCCN(C(=O)COc2ccccc2Br)CC1	.	.	12	1	.	-1
N=c1sccn1Cc1ccc(Cl)cc1Cl	-2	66*	-13	1	-0.61	0
FC(F)(F)c1ccc(CN2CCNCC2)cc1	-14	96*	0	1	-0.81	-3
